Series [1] is described as follows: Lipophilicity, log D of the compound. Type of series: physicochemical. The settings on record: octanol/water.
Series [2] is described as follows: (§1) Volume of distribution at steady state in rat at 1 mg/kg, iv. Type of series: ADME, organism-based. The arrangement: dose 1 mg/kg, route intravenous. The settings on record: in vivo, read-out: Vdss.
The test system of another series is PBMC. The experiment in a line: Antiinflammatory activity in human PBMC assessed as inhibition of LPS-induced TNFalpha production after 20 hrs by fluorescence linked immunosorbant assay. Type of series: functional, cell-based.
In series [3] the test system is Rattus norvegicus. As to the kind of experiment: Antiinflammatory activity in Sprague-Dawley rat assessed as inhibition of LPS-induced bronchoalveolar lavage neutrophils at 1 mg/ml, inhalation administered as nebulized suspension. The class given is functional, organism-based. Put shortly: (§2)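 Rats were given the compound as an aqueous nebulized aerosol by nose-only inhalation 30 min before LPS challenge. Dose is expressed as mg/mL nebulizer concentration. Lung neutrophilia was the readout, and terminal lung concentration (nM) was measured. Groups held 8−10 animals per treatment.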

For a further series, the target named is Cytochrome P450 3A4 (Homo sapiens, UniProt P08684). As to the kind of experiment: Inhibition of CYP3A4 (unknown origin). The class given is ADME.
A short description of series [4]: (§3) Half life in rat at 1 mg/kg, iv. Type of series: ADME, organism-based. The arrangement: dose 1 mg/kg, route intravenous. To be noted: in vivo. The essentials:
(§4)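 Rat pharmacokinetics were run at 1 mg/kg, given iv or by intratracheal instillation, with 2−3 animals per study.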

Series [5] is described as follows: Clearance in rat at 1 mg/kg, iv. The class given is ADME, organism-based. The arrangement: dose 1 mg/kg, route intravenous. The settings on record: in vivo. Put shortly: as §4
For series [6], the target named is 3',5'-cyclic-AMP phosphodiesterase 4B (Homo sapiens, UniProt Q07343). As to the kind of experiment: Inhibition of human recombinant PDE4B using [3H]cAMP by packard topcount scintillation counting analysis.
The test system of series [7] is Rattus norvegicus. As to the kind of experiment: Apparent volume of distribution in rat at 1 mg/kg, iv. The settings on record: in vivo. The arrangement: dose 1 mg/kg, route intravenous. The class given is ADME, organism-based. The essentials:
as §4

Series [8] can be described thus: Fraction unbound in human plasma. The class given is ADME, cell-free.
The nature of series [9]: Aqueous solubility of the compound at pH 7.4. Type of series: physicochemical. To be noted: aqueous medium.
The next series deals with Cytochrome P450 2D6 (Homo sapiens, UniProt P10635). As to the kind of experiment: Inhibition of CYP2D6 (unknown origin). The class given is ADME.
Another series has as its target Cytochrome P450 2C9 (Homo sapiens, UniProt P11712). As to the kind of experiment: Inhibition of CYP2C9 (unknown origin). Type of series: ADME.
Another series deals with T1, Cytochrome P450 1A2 (Homo sapiens, UniProt P05177).
T1 sequence (P05177 whole entry): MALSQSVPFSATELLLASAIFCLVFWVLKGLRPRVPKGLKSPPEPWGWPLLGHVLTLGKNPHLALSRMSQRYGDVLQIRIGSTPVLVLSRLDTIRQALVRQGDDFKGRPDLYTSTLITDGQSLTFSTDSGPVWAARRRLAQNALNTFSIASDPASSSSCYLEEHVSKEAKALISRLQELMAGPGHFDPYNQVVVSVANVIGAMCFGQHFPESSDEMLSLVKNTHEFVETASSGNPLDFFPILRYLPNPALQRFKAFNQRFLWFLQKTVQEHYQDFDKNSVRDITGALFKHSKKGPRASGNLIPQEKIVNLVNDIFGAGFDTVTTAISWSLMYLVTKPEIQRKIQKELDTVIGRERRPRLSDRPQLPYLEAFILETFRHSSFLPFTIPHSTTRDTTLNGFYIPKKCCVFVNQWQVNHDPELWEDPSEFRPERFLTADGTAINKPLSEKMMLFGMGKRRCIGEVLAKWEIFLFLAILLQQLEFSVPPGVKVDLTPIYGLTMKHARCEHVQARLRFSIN
As to the kind of experiment: Inhibition of CYP1A2 (unknown origin). Type of series: ADME.

A further series addresses Cytochrome P450 2C19 (Homo sapiens, UniProt P33261). As to the kind of experiment: Inhibition of CYP2C19 (unknown origin). The class given is ADME.
Series [10] has as its system Blood. As to the kind of experiment: tissue or blood. The settings on record: Rattus norvegicus, 20 h, read-out: pIC50 (converted).
The subject of series [11] is Rattus norvegicus. The description is as §1. The class given is ADME, organism-based. The arrangement: dose 1 mg/kg, route intravenous. The settings on record: in vivo.
In series [12] the test system is Blood. As to the kind of experiment: Antiinflammatory activity in human whole blood assessed as inhibition of LPS-induced TNFalpha production after 20 hrs by ELISA. The class given is functional, tissue-based. (In an ELISA, binding on a coated surface is turned into a signal by an enzyme label.)
The subject of series [13] is Rattus norvegicus. The series is described as §3. Type of series: ADME, organism-based. The arrangement: dose 1 mg/kg, route intravenous. The settings on record: in vivo. Put shortly:
as §4

Series [14] relates to Rattus norvegicus. The experiment in a line: Antiinflammatory activity in Sprague-Dawley rat assessed as inhibition of LPS-induced bronchoalveolar lavage neutrophils at 0.01 to 0.1 mg/ml, inhalation administered as nebulized suspension. Type of series: functional, organism-based. Put shortly: as §2
Series [15] concerns Rattus norvegicus. The experiment in a line: Antiinflammatory activity in Sprague-Dawley rat assessed as inhibition of LPS-induced bronchoalveolar lavage neutrophils measured as LPS duration at 0.03 to 3 mg/ml, inhalation administered as nebulized suspension. Type of series: functional, organism-based. The essentials: (§5)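 Duration protocol: rats received a nose-only inhalation of nebulized aqueous compound solution 12 h before LPS challenge. Dose is expressed as mg/mL nebulizer concentration. Readout was LPS-induced pulmonary neutrophilia, with terminal lung concentration (nM) measured. Groups held 8−10 animals per treatment.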

Series [16] relates to Rattus norvegicus. The experiment in a line: Antiinflammatory activity in Sprague-Dawley rat assessed as inhibition of LPS-induced bronchoalveolar lavage neutrophils at 0.03 mg/ml, inhalation administered as nebulized suspension. Type of series: functional, organism-based. The essentials: as §2
The nature of series [17]: Half life in rat at 1 mg/kg, it. The settings on record: in vivo, inhaled or intranasal. Type of series: ADME, organism-based. The arrangement: dose 1 mg/kg, route endotracheal. The essentials:
as §4

Series [18] can be described thus: Intrinsic clearance in human liver microsomes. Type of series: ADME. To be noted: read-out: CLH.
The subject of series [19] is Rattus norvegicus. The experiment in a line: Antiinflammatory activity in Sprague-Dawley rat assessed as inhibition of LPS-induced bronchoalveolar lavage neutrophils up to 350 nM, inhalation administered as nebulized […] treated 12 hr before LPS challenge. Type of series: functional, organism-based. Put shortly: as §5

SMILES strings stand for the structures. Converted amounts (≈) assume the structure as drawn. The source made the active and inactive calls.

Chain of 3',5'-cyclic-AMP phosphodiesterase 4B (Q07343 whole entry): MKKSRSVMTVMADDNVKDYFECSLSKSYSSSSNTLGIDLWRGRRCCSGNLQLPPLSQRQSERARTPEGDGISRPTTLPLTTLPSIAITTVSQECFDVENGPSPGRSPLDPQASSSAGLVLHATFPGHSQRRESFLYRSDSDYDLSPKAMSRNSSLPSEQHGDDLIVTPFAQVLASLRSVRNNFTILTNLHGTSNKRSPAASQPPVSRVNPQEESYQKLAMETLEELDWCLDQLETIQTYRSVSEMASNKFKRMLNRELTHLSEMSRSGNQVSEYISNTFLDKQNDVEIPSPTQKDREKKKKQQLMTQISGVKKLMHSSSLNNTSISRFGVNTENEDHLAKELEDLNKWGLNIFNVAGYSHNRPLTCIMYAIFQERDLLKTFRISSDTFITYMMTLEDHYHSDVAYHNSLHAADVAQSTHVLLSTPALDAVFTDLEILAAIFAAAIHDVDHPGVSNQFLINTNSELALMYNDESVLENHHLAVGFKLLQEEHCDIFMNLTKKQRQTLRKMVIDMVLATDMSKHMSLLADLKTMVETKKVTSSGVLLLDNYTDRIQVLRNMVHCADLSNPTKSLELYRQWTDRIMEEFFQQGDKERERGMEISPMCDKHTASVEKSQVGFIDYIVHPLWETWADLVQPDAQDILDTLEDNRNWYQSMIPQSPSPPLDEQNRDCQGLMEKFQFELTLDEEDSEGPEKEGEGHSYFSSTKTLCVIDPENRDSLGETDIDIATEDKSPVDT
Chain of Cytochrome P450 2C9 (P11712 whole entry): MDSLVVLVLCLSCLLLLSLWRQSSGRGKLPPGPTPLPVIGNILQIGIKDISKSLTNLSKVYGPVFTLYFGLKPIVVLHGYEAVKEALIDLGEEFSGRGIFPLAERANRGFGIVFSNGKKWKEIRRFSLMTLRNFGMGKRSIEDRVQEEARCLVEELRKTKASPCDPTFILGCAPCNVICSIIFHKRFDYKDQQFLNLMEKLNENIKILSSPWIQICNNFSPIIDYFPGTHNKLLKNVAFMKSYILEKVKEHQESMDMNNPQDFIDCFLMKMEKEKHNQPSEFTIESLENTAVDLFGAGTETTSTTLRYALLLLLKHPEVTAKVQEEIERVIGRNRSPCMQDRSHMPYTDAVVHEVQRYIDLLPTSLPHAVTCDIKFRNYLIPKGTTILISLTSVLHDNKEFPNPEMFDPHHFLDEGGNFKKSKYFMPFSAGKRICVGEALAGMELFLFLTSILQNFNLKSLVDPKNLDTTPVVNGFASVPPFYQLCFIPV
Chain of Cytochrome P450 2C19 (P33261 whole entry): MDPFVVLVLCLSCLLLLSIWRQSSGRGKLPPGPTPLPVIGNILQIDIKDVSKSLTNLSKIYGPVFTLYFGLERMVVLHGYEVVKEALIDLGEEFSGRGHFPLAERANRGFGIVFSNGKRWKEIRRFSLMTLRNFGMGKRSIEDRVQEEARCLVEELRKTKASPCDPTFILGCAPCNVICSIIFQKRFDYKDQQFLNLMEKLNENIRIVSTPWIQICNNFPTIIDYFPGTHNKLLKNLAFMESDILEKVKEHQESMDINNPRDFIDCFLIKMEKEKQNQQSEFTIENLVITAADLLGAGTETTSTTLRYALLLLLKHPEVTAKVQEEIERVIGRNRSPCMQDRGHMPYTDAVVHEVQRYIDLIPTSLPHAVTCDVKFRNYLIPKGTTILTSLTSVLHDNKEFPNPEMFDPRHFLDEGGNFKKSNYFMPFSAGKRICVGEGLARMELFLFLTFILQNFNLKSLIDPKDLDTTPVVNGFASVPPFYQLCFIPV
Chain of Cytochrome P450 3A4 (P08684 whole entry): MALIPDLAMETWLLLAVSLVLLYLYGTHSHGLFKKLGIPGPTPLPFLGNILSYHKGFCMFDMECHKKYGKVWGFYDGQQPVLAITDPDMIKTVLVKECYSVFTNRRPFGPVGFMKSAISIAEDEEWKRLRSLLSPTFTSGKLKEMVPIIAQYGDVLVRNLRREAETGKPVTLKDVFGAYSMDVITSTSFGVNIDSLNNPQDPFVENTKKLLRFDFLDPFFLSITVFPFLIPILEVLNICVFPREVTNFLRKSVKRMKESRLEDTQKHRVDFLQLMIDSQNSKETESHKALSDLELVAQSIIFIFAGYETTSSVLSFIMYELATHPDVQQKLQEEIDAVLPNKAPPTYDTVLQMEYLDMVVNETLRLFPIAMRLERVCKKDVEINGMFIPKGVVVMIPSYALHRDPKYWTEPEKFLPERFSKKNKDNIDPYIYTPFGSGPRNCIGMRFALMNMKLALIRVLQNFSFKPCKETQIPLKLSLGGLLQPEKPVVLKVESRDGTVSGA
Chain of Cytochrome P450 2D6 (P10635 whole entry): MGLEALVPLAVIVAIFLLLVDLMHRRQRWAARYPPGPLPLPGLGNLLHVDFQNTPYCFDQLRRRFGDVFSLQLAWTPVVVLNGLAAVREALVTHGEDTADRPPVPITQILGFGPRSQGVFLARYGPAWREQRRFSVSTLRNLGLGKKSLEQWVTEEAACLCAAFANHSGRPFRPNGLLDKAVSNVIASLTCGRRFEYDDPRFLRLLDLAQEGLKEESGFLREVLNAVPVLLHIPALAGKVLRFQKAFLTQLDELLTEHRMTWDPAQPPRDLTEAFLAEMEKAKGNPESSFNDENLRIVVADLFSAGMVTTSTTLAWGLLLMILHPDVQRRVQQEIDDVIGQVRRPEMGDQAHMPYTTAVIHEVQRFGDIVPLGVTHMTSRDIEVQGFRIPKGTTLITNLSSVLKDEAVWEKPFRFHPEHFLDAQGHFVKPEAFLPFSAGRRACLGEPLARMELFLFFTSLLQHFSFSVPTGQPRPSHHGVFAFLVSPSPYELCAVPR

On to `Cc1cccc2nc(C(=O)N[C@H]3CC[C@@H](NC(=O)c4cc(F)cnc4Oc4cccc(-c5ccc(CN6CCC(N7CCCC7)CC6)cc5)c4)CC3)cn12`, for which the logD (as a rule, the decadic logarithm of the distribution of all forms, ionised or not, between an organic phase and buffer at a given pH) in series [1] was found to be 3.2. Also, the Vd in [2] is 60 L/kg. For the same compound, the IC50 was 0.251 nM in the series on PBMC; above 1000 nM against Cytochrome P450 3A4; 0.0398 nM in [6]; above 1000 nM at Cytochrome P450 2D6; above 1000 nM against Cytochrome P450 2C9; above 1000 nM on Cytochrome P450 1A2. Besides, the IC50 against Cytochrome P450 2C19 was above 1000 nM. Moreover, in the series on Rattus norvegicus [3], the inhibition entry is “Active”. Further, the half-life (usually the time needed for the level to fall by half in the phase considered) in series [4] was 12 h. Further, the clearance (as a rule, a measure of how efficiently the substance is removed, as volume per time) in series [5] was 79 mL/min/kg. Also, the Vz/F with Rattus norvegicus [7] turned out to be 80 L/kg. Further, the free fraction (fraction unbound) (in general, free concentration divided by total concentration) in series [8] worked out at 0.02. Besides, the solubility (commonly the concentration that dissolves in the medium under given conditions) in series [9] was above 1400 µM.
`COc1cccc(Nc2c(C(N)=O)cnc3c(C)cc(S(=O)(=O)c4cccc(C(=O)N(C)C)c4)cc23)c1` [GSK-256066]: the IC50 in the series with Blood [10] is 0.251 nM; with PBMC it was 0.00316 nM; with Blood [12], 0.316 nM; in [6], below 0.01 nM. Besides, the distribution volume (Vdss) (as a rule, a proportionality between amount in the body and measured concentration, not a real space) in the series with Rattus norvegicus [11] was 0.75 L/kg. The same compound had a t1/2 in the series on Rattus norvegicus [13] of 14.9 h. The inhibition result in the series with Rattus norvegicus [14] and in the series with Rattus norvegicus [19] was “inactive” in each case. The compound also had a free fraction (fraction unbound) in series [8] of 0.015. Besides, the solubility in [9] worked out at 1.2 µM (≈ 0.622 µg/mL). In addition, the inhibition entry in the series with Rattus norvegicus [15] and in the series on Rattus norvegicus [16] was “Active” throughout. In series [17], this compound had a half-life of 8.1 h. Besides, the microsomal CLint in series [18] was above 150 µL/min/mg.
